Measured values from ChEMBL document CHEMBL1122328, “Hypolipidemic activity of phthalimide derivatives. 2. N-phenylphthalimide and derivatives” (1983).

How the values were obtained:
Assay type in all cases: functional
[1] = test system: Mus musculus; experiment: Effect on Serum cholesterol levels on CF1 male mice at a dose of 20 (mg/kg)/day after 16 days
In short: (§1)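 CF1 male mice (~25 g), drug suspended in 1% carboxymethylcellulose in water, given ip daily for 16 days; n = 6; vehicle control. Tail-vein blood on days 9 and 16, serum cholesterol by modified Liebermann–Burchard reaction; day-14 serum triglyceride by commercial kit; expressed as % control.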

[2] = test system: Mus musculus; experiment: Effect on Serum cholesterol levels on CF1 male mice at a dose of 20 (mg/kg)/day after 9 days; in short: as §1
[3] = test system: Mus musculus; experiment: Effect on Serum triglyceride levels on CF1 male mice at a dose of 20 (mg/kg)/day after 14 days; in short: as §1

Structure (SMILES) | Serum cholesterol (% of control) [1] | Control [2] | Control [3]
CCc1cccc(N2C(=O)c3ccccc3C2=O)c1 | 82% | 89% | 95%
CCOC(=O)C(C)(C)Oc1ccc(Cl)cc1 [CLOFIBRATE] | 96% | 98% | 91%
CC(=O)c1ccc(N2C(=O)c3ccccc3C2=O)cc1 | 55% | 83% | 66%
CCc1ccc(N2C(=O)c3ccccc3C2=O)cc1 | 89% | 89% | 96%
CC(=O)c1cccc(N2C(=O)c3ccccc3C2=O)c1 | 84% | 87% | 74%
O=C(O)c1cccc(N2C(=O)c3ccccc3C2=O)c1 | 69% | 81% | 71%
CCc1ccccc1N1C(=O)c2ccccc2C1=O | 103% | 88% | 92%
O=C1c2ccccc2C(=O)N1c1ccccc1 [N-PHENYL-PHTHALIMIDE] | 57% | 92% | 61%
O=C(O)c1ccccc1N1C(=O)c2ccccc2C1=O [N-PHTHALOYLANTHRANILIC ACID] | 77% | 92% | 78%
O=C1NC(=O)c2ccccc21 [PHTHALIMIDE] | 57% | 63% | 44%
O=C(O)c1ccc(N2C(=O)c3ccccc3C2=O)cc1 | 53% | 89% | 58%
